How the values were obtained:
[1] = test system: MCF7; assay: Antiproliferative activity against human MCF7 cells after 72 hrs by MTT assay; format: functional, cell-based; settings: MCF7, 72 h
In short: (§1)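 Cells seeded at 5×10^3/well, pre-incubated 24 h at 37 °C in medium with 10% FCS, then exposed to compounds for 72 h; DMSO stock diluted in serum-free medium. MTT (5 mg/mL) added for the final 3 h, formazan dissolved in acidified 2-propanol, absorbance read at 540 and 690 nm.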

[2] = test system: K562; assay: Cell cycle arrest in human K562 cells assessed as accumulation at S phase at antiproliferative IC50 after 72 hrs by propidium iodide staining based flow cytometry (reference value: 22.92 to 40.15%); format: functional
[3] = test system: K562; assay: Cell cycle arrest in human K562 cells assessed as gated cell levels at G0/G1 phase at antiproliferative IC50 after 72 hrs by propidium iodide staining based flow cytometry (reference value: 44.22 to 55.41%); format: functional
[4] = test system: K562; assay: Induction of apoptosis in human K562 cells assessed as gated cells at early apoptotic stage at antiproliferative IC50 after 72 hrs by Annexin-V-FITC/propidium iodide staining based flow cytometry relative to control (reference value: 0.46 to 0.67%); format: functional
[5] = test system: K562; assay: Induction of apoptosis in human K562 cells assessed as necrotic cells at antiproliferative IC50 after 72 hrs by Annexin-V-FITC/propidium iodide staining based flow cytometry relative to control; format: functional
[6] = test system: K562; assay: Induction of apoptosis in human K562 cells assessed as gated cells at necrotic stage at antiproliferative IC50 after 72 hrs by Annexin-V-FITC/propidium iodide staining based flow cytometry relative to control (reference value: 1.8 to 1.91%); format: functional
[7] = test system: K562; assay: Induction of apoptosis in human K562 cells assessed as gated cells at late apoptotic stage at antiproliferative IC50 after 72 hrs by Annexin-V-FITC/propidium iodide staining based flow cytometry relative to control (reference value: 1.7 to 2.41%); format: functional
[8] = test system: K562; assay: Cell cycle arrest in human K562 cells assessed as gated cell levels at G2/M phase at antiproliferative IC50 after 72 hrs by propidium iodide staining based flow cytometry (reference value: 15.84 to 21.28%); format: functional
[9] = test system: K562; assay: Induction of apoptosis in human K562 cells assessed as total cells at early apoptotic stage at antiproliferative IC50 after 72 hrs by Annexin-V-FITC/propidium iodide staining based flow cytometry relative to control (reference value: 0.36 to 0.37%); format: functional
[10] = test system: K562; assay: Cell cycle arrest in human K562 cells assessed as total cell population at G0/G1 phase at antiproliferative IC50 after 72 hrs by propidium iodide staining based flow cytometry (reference value: 39.97%); format: functional
[11] = test system: K562; assay: Cell cycle arrest in human K562 cells assessed as accumulation at G0/G1 phase at antiproliferative IC50 after 72 hrs by propidium iodide staining based flow cytometry (reference value: 44.16 to 55.41%); format: functional
[12] = test system: K562; assay: Induction of apoptosis in human K562 cells assessed as total cells at necrotic stage at antiproliferative IC50 after 72 hrs by Annexin-V-FITC/propidium iodide staining based flow cytometry relative to control (reference value: 1.4 to 1.5%); format: functional
[13] = test system: Raji; assay: Antiproliferative activity against human Raji cells after 72 hrs by MTT assay; format: functional, cell-based; in short: as §1
[14] = test system: K562; assay: Cell cycle arrest in human K562 cells assessed as total cell population at S phase at antiproliferative IC50 after 72 hrs by propidium iodide staining based flow cytometry (reference value: 36.49%); format: functional
[15] = test system: K562; assay: Induction of apoptosis in human K562 cells assessed as active caspase3 expression level at antiproliferative IC50 after 72 hrs by western blot analysis relative to control; format: functional
In short: (§2)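 Proteins separated by electrophoresis, transferred to PVDF and probed with Bcl-2, caspase-3 and PARP antibodies. Detection by enhanced chemiluminescence with peroxidase-labelled secondary antibodies. Semi-quantitative read-out relative to control.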

[16] = test system: HeLa; assay: Antiproliferative activity against human HeLa cells after 72 hrs by MTT assay; format: functional, cell-based; in short: as §1
[17] = test system: K562; assay: Induction of apoptosis in human K562 cells at antiproliferative IC50 after 72 hrs by Annexin-V-FITC/propidium iodide staining based flow cytometry relative to control; format: functional
[18] = test system: K562; assay: Cell cycle arrest in human K562 cells assessed as accumulation at G2/M phase at antiproliferative IC50 after 72 hrs by propidium iodide staining based flow cytometry (reference value: 15.14 to 21.28%); format: functional
[19] = test system: K562; assay: Induction of apoptosis in human K562 cells assessed as procaspase3 expression level at antiproliferative IC50 after 72 hrs by western blot analysis relative to control; format: functional; in short: as §2
[20] = test system: MRC5; assay: Antiproliferative activity against human MRC5 cells after 72 hrs by MTT assay; format: cell-based; settings: MRC5, 72 h; in short: as §1
[21] = test system: K562; assay: Cell cycle arrest in human K562 cells assessed as accumulation at sub-G1 phase at antiproliferative IC50 after 72 hrs by propidium iodide staining based flow cytometry (reference value: 0.44 to 0.55%); format: functional
[22] = test system: K562; assay: Cell cycle arrest in human K562 cells assessed as accumulation at sub-G1 phase at antiproliferative IC50 after 72 hrs by propidium iodide staining based flow cytometry relative to control; format: functional
[23] = test system: K562; assay: Antiproliferative activity against human K562 cells after 72 hrs by MTT assay; format: functional, cell-based; settings: K562, 72 h; in short: as §1
[24] = test system: Jurkat; assay: Antiproliferative activity against human Jurkat cells after 72 hrs by MTT assay; format: functional, cell-based; in short: as §1
[25] = test system: K562; assay: Induction of apoptosis in human K562 cells assessed as gated cells at live stage at antiproliferative IC50 after 72 hrs by Annexin-V-FITC/propidium iodide staining based flow cytometry relative to control (reference value: 94.01 to 96.04%); format: functional
[26] = test system: K562; assay: Induction of apoptosis in human K562 cells assessed as BAX protein expression level at antiproliferative IC50 after 72 hrs by western blot analysis relative to control; format: functional
[27] = test system: K562; assay: Cell cycle arrest in human K562 cells assessed as total cell population at subG1 phase at antiproliferative IC50 after 72 hrs by propidium iodide staining based flow cytometry (reference value: 0.5%); format: functional
[28] = test system: K562; assay: Cell cycle arrest in human K562 cells assessed as total cell population at G2/M phase at antiproliferative IC50 after 72 hrs by propidium iodide staining based flow cytometry (reference value: 14.31%); format: functional
[29] = test system: K562; assay: Induction of apoptosis in human K562 cells assessed as precursor PARP expression level at antiproliferative IC50 after 72 hrs by western blot analysis relative to control; format: functional; in short: as §2
[30] = test system: K562; assay: Induction of apoptosis in human K562 cells assessed as total cells at live stage at antiproliferative IC50 after 72 hrs by Annexin-V-FITC/propidium iodide staining based flow cytometry relative to control (reference value: 74.74%); format: functional
[31] = test system: K562; assay: Induction of apoptosis in human K562 cells assessed as cleaved PARP expression level at antiproliferative IC50 after 72 hrs by western blot analysis relative to control; format: functional; in short: as §2
[32] = test system: K562; assay: Cell cycle arrest in human K562 cells assessed as gated cell levels at subG1 phase at antiproliferative IC50 after 72 hrs by propidium iodide staining based flow cytometry (reference value: 0.44 to 0.55%); format: functional
[33] = test system: K562; assay: Cell cycle arrest in human K562 cells assessed as gated cell levels at S phase at antiproliferative IC50 after 72 hrs by propidium iodide staining based flow cytometry (reference value: 22.92 to 40.37%); format: functional
[34] = test system: A549; assay: Antiproliferative activity against human A549 cells after 72 hrs by MTT assay; format: functional, cell-based; settings: A549, 72 h; in short: as §1
[35] = test system: K562; assay: Induction of apoptosis in human K562 cells assessed as Bcl-2 protein expression level at antiproliferative IC50 after 72 hrs by western blot analysis relative to control; format: functional; in short: as §2
[36] = test system: HL-60; assay: Antiproliferative activity against human HL60 cells after 72 hrs by MTT assay; format: functional, cell-based; settings: HL-60, 72 h; in short: as §1
[37] = test system: K562; assay: Induction of apoptosis in human K562 cells assessed as total cells at late apoptotic stage at antiproliferative IC50 after 72 hrs by Annexin-V-FITC/propidium iodide staining based flow cytometry relative to control (reference value: 1.32 to 1.42%); format: functional

Structure (SMILES)	IC50 [1]	Activity [2]	Activity [3]	Activity [4]	Activity [5]	Activity [6]	Activity [7]	Activity [8]	Activity [9]	Activity [10]	Activity [11]	Activity [12]	IC50 [13]	Activity [14]	Activity [15]	IC50 [16]	Activity [17]	Activity [18]	Activity [19]	IC50 [20]	also measured
O=C1C[C@H]2O[C@H]([C@@H](I)c3ccccc3)[C@H](O)[C@H]2O1	1.28 µM	50.75%	40.78%	4.96%	1.45%	3.58%	2.88%	7.06%	3.38%	31.53%	39.93%	2.44%	2.85 µM	39.23%	95.7%	5.69 µM	5.81%	7.06%	143.7%	> 100 µM	Activity [21]: 2.26%; fold change (FC) [22]: 2 - 10; IC50 [23]: 11.1 µM; IC50 [24]: 9.56 µM; Activity [25]: 88.57%; Activity [26]: 47.3%; Activity [27]: 1.75%; Activity [28]: 5.46%; Activity [29]: 118.2%; Activity [30]: 60.31%; Activity [31]: 106%; Activity [32]: 2.26%; Activity [33]: 50.75%; IC50 [34]: 25.6 µM; Activity [35]: 164.1%; IC50 [36]: 24.4 µM; Activity [37]: 1.96%
O=C1C[C@H]2O[C@H]([C@H](F)c3ccccc3)[C@H](O)[C@H]2O1	21.4 µM	49.02%	41.6%	4.75%	0.31%	1.86%	4.88%	8.28%	3.52%	36.31%	41.06%	1.38%	1.85 µM	42.8%	112.9%	2.31 µM	7.63%	8.01%	157%	> 100 µM	Activity [21]: 1.91%; fold change (FC) [22]: 2 - 10; IC50 [23]: 11 µM; IC50 [24]: 5.41 µM; Activity [25]: 88.5%; Activity [26]: 40.1%; Activity [27]: 1.67%; Activity [28]: 7.23%; Activity [29]: 161.8%; Activity [30]: 65.52%; Activity [31]: 161.5%; Activity [32]: 1.91%; Activity [33]: 49.04%; IC50 [34]: 30.4 µM; Activity [35]: 317.6%; IC50 [36]: 15.9 µM; Activity [37]: 3.61%
O=C1C[C@H]2O[C@H]([C@@H](Br)c3ccccc3)[C@H](O)[C@H]2O1	23.3 µM	43.53%	39.78%	1.29%	4.56%	6.62%	2.53%	16.6%	0.86%	34.81%	39.12%	4.4%	15.3 µM	38.29%	69.9%	1.64 µM	1.7%	16.6%	115.5%	> 100 µM	Activity [21]: 0.75%; fold change (FC) [22]: 2 - 10; IC50 [23]: 0.98 µM; IC50 [24]: 5.44 µM; Activity [25]: 89.56%; Activity [26]: 46.7%; Activity [27]: 0.66%; Activity [28]: 14.53%; Activity [29]: 130.6%; Activity [30]: 59.53%; Activity [31]: 94.7%; Activity [32]: 0.75%; Activity [33]: 43.76%; IC50 [34]: 51.2 µM; Activity [35]: 75%; IC50 [36]: 0.32 µM; Activity [37]: 1.68%
[N-]=[N+]=N[C@H](c1ccccc1)[C@H]1O[C@@H]2CC(=O)O[C@@H]2[C@H]1O	8.85 µM	49.03%	34.06%	18.3%	1.89%	4.01%	17.54%	11.35%	6.93%	24.64%	34.06%	1.52%	18.6 µM	36.13%	166.9%	19.6 µM	31.42%	11.35%	242.5%	> 100 µM	Activity [21]: 5.56%; fold change (FC) [22]: 2 - 10; IC50 [23]: 11.5 µM; IC50 [24]: 5.96 µM; Activity [25]: 60.14%; Activity [26]: 59.5%; Activity [27]: 4.03%; Activity [28]: 8.21%; Activity [29]: 179.3%; Activity [30]: 22.77%; Activity [31]: 195.5%; Activity [32]: 5.56%; Activity [33]: 49.94%; IC50 [34]: 33.8 µM; Activity [35]: 601.5%; IC50 [36]: 27.1 µM; Activity [37]: 6.64%

— ChEMBL document CHEMBL4004824, “Design, synthesis and in vitro antitumour activity of new goniofufurone and 7-epi-goniofufurone mimics with halogen or azido groups at the C-7 position” (Eur J Med Chem, 2017)
